Laboratory results reported in ChEMBL document CHEMBL3627653, “Synthesis and biological evaluation of spiro[cyclopropane-1,3'-indolin]-2'-ones as potential anticancer agents” (Bioorg Med Chem Lett, 2015).
Active and inactive are the calls of the source. The rule behind the calls is not given here.

Tests used:
HeLa = assay: Anticancer activity against human HeLa cells assessed as reduction in cell viability incubated for 48 hrs by MTT assay; format: functional, cell-based
MCF7 = assay: Anticancer activity against human MCF7 cells assessed as reduction in cell viability incubated for 48 hrs by MTT assay; format: functional, cell-based; conditions: MCF7, 48 h
DU-145 [1] = assay: Anticancer activity against human DU145 cells assessed as reduction in cell viability incubated for 48 hrs by MTT assay; format: functional, cell-based; conditions: DU-145, 48 h
HT-29 = assay: Anticancer activity against human HT-29 cells assessed as reduction in cell viability incubated for 48 hrs by MTT assay; format: functional, cell-based; conditions: HT-29, 48 h
A549 = assay: Anticancer activity against human A549 cells assessed as reduction in cell viability incubated for 48 hrs by MTT assay; format: functional, cell-based; conditions: A549, 48 h
DU-145 [2] = assay: Reduction in mitochondrial membrane potential in human DU145 cells at 3 uM incubated for 48 hrs by JC1 dye staining based flow cytometry; format: functional, cell-based
Outline: (§1)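 After 48 h exposure at 1.5 or 3 μM, DU-145 cells were stained with JC-1 to track loss of mitochondrial membrane potential (ΔΨm) and read on a FACScan flow cytometer. Untreated control and nocodazole (1.5 μM) were run alongside.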

DU-145 [3] = assay: Reduction in mitochondrial membrane potential in human DU145 cells assessed as cell level at Q1-lower right quadrant at 1.5 uM incubated for 48 hrs by JC1 dye staining based flow cytometry (reference value: 3.1%); format: functional; parameters: scale not given: the % may be the effect or the level left; outline: as §1
DU-145 [4] = assay: Induction of apoptosis in human DU145 cells assessed as late apoptotic cells level at 1.5 uM incubated for 48 hrs by Annexin V-FITC and propidium iodide staining based flow cytometry (reference value: 3.83%); format: functional
DU-145 [5] = assay: Reduction in mitochondrial membrane potential in human DU145 cells assessed as cell level at Q1-lower right quadrant at 3 uM incubated for 48 hrs by JC1 dye staining based flow cytometry (reference value: 3.1%); format: functional; parameters: scale not given: the % may be the effect or the level left; outline: as §1
DU-145 [6] = assay: Induction of cell cycle arrest in human DU145 cells assessed as accumulation at subG1 phase at 1.5 uM incubated for 48 hrs by propidium iodide staining based flow cytometry (reference value: 9.12%); format: functional
DU-145 [7] = assay: Reduction in mitochondrial membrane potential in human DU145 cells assessed as cell level at Q1-upper left quadrant at 1.5 uM incubated for 48 hrs by JC1 dye staining based flow cytometry (reference value: 1.6%); format: functional; parameters: scale not given: the % may be the effect or the level left; outline: as §1
DU-145 [8] = assay: Induction of cell cycle arrest in human DU145 cells assessed as accumulation at S phase at 1.5 uM incubated for 48 hrs by propidium iodide staining based flow cytometry (reference value: 1.74%); format: functional
DU-145 [9] = assay: Reduction in mitochondrial membrane potential in human DU145 cells assessed as cell level at Q1-upper right quadrant at 3 uM incubated for 48 hrs by JC1 dye staining based flow cytometry (reference value: 95.1%); format: functional; parameters: scale not given: the % may be the effect or the level left; outline: as §1
DU-145 [10] = assay: Induction of cell cycle arrest in human DU145 cells assessed as accumulation at G0/G1 phase at 3 uM incubated for 48 hrs by propidium iodide staining based flow cytometry (reference value: 79.81%); format: functional
DU-145 [11] = assay: Induction of apoptosis in human DU145 cells assessed as early apoptotic cells level at 1.5 uM incubated for 48 hrs by Annexin V-FITC and propidium iodide staining based flow cytometry (reference value: 4.73%); format: functional
DU-145 [12] = assay: Reduction in mitochondrial membrane potential in human DU145 cells assessed as cell level at Q1-upper left quadrant at 3 uM incubated for 48 hrs by JC1 dye staining based flow cytometry (reference value: 1.6%); format: functional; parameters: scale not given: the % may be the effect or the level left; outline: as §1
DU-145 [13] = assay: Induction of cell cycle arrest in human DU145 cells assessed as accumulation at S phase at 3 uM incubated for 48 hrs by propidium iodide staining based flow cytometry (reference value: 1.74%); format: functional
DU-145 [14] = assay: Induction of apoptosis in human DU145 cells assessed as increase in caspase-3 levels level at 1.5 and 3 uM incubated for 48 hrs by ELISA method; format: functional
Outline: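 Caspase-3 levels measured in DU-145 cells after 48 h treatment at 1.5 and 3 μM and expressed relative to untreated control. Data are mean ± SD of two experiments each run in triplicate; significance set at P < 0.005 versus control.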

DU-145 [15] = assay: Reduction in mitochondrial membrane potential in human DU145 cells assessed as cell level at Q1-lower left quadrant at 1.5 uM incubated for 48 hrs by JC1 dye staining based flow cytometry (reference value: 0.1%); format: functional; parameters: scale not given: the % may be the effect or the level left; outline: as §1
DU-145 [16] = assay: Induction of cell cycle arrest in human DU145 cells assessed as accumulation at G2/M phase at 1.5 uM incubated for 48 hrs by propidium iodide staining based flow cytometry (reference value: 6.51%); format: functional
DU-145 [17] = assay: Induction of apoptosis in human DU145 cells assessed as necrotic cells level at 3 uM incubated for 48 hrs by Annexin V-FITC and propidium iodide staining based flow cytometry (reference value: 3.56%); format: functional
DU-145 [18] = assay: Induction of cell cycle arrest in human DU145 cells assessed as accumulation at G0/G1 phase at 1.5 uM incubated for 48 hrs by propidium iodide staining based flow cytometry (reference value: 79.81%); format: functional
DU-145 [19] = assay: Induction of apoptosis in human DU145 cells assessed as viable cells level at 3 uM incubated for 48 hrs by Annexin V-FITC and propidium iodide staining based flow cytometry (reference value: 87.88%); format: functional
HEK293 = assay: Cytotoxic activity against human HEK293 cells assessed as reduction in cell viability incubated for 48 hrs by MTT assay; format: cell-based; conditions: HEK293, 48 h
DU-145 [20] = assay: Induction of apoptosis in human DU145 cells assessed as necrotic cells level at 1.5 uM incubated for 48 hrs by Annexin V-FITC and propidium iodide staining based flow cytometry (reference value: 3.56%); format: functional
DU-145 [21] = assay: Induction of apoptosis in human DU145 cells assessed as viable cells level at 1.5 uM incubated for 48 hrs by Annexin V-FITC and propidium iodide staining based flow cytometry (reference value: 87.88%); format: functional
DU-145 [22] = assay: Reduction in mitochondrial membrane potential in human DU145 cells at 1.5 uM incubated for 48 hrs by JC1 dye staining based flow cytometry; format: functional, cell-based; outline: as §1
DU-145 [23] = assay: Reduction in mitochondrial membrane potential in human DU145 cells assessed as cell level at Q1-upper right quadrant at 1.5 uM incubated for 48 hrs by JC1 dye staining based flow cytometry (reference value: 95.1%); format: functional; parameters: scale not given: the % may be the effect or the level left; outline: as §1
DU-145 [24] = assay: Induction of cell cycle arrest in human DU145 cells assessed as accumulation at G2/M phase at 3 uM incubated for 48 hrs by propidium iodide staining based flow cytometry (reference value: 6.51%); format: functional
DU-145 [25] = assay: Induction of cell cycle arrest in human DU145 cells assessed as accumulation at subG1 phase at 3 uM incubated for 48 hrs by propidium iodide staining based flow cytometry (reference value: 9.12%); format: functional
DU-145 [26] = assay: Reduction in mitochondrial membrane potential in human DU145 cells assessed as cell level at Q1-lower left quadrant at 3 uM incubated for 48 hrs by JC1 dye staining based flow cytometry (reference value: 0.1%); format: functional; parameters: scale not given: the % may be the effect or the level left; outline: as §1
DU-145 [27] = assay: Induction of apoptosis in human DU145 cells assessed as late apoptotic cells level at 3 uM incubated for 48 hrs by Annexin V-FITC and propidium iodide staining based flow cytometry (reference value: 3.83%); format: functional
DU-145 [28] = assay: Induction of apoptosis in human DU145 cells assessed as early apoptotic cells level at 3 uM incubated for 48 hrs by Annexin V-FITC and propidium iodide staining based flow cytometry (reference value: 4.73%); format: functional

## CCOC(=O)[C@H]1[C@H](C(=O)c2ccc(C)cc2)C12C(=O)N(C)c1ccccc12 (relative stereo)
HeLa
  IC50: 33.5 µM
MCF7
  IC50: 24.7 µM
DU-145 [1]
  IC50: 7.24 µM
HT-29
  IC50: 23.9 µM
A549
  IC50: 5.49 µM

## CCOC(=O)[C@H]1[C@H](C(=O)c2ccc([N+](=O)[O-])cc2)C12C(=O)N(C)c1ccccc12 (relative stereo)
HeLa
  IC50: 51.2 µM
MCF7
  IC50: 37.1 µM
DU-145 [1]
  IC50: 18.9 µM
HT-29
  IC50: 19.7 µM
A549
  IC50: 26.1 µM

## CCOC(=O)[C@H]1[C@H](C(=O)c2ccc(Cl)cc2)C12C(=O)N(C)c1ccccc12 (relative stereo)
HeLa
  IC50: 12.6 µM
MCF7
  IC50: 12.6 µM
DU-145 [1]
  IC50: 6.3 µM
HT-29
  IC50: 8.51 µM
A549
  IC50: 6.56 µM

## CCOC(=O)[C@H]1[C@H](C(=O)c2ccc(OC)cc2)C12C(=O)N(C)c1ccccc12 (relative stereo)
HeLa
  IC50: 15.4 µM
MCF7
  IC50: 18.2 µM
DU-145 [1]
  IC50: 15 µM
HT-29
  IC50: 13.2 µM
A549
  IC50: 5.88 µM

## CCOC(=O)[C@H]1[C@H](C(=O)c2ccc(C)cc2)C12C(=O)Nc1ccc(Br)cc12 (relative stereo)
DU-145 [2]
  Activity: Active
HeLa
  IC50: 16.1 µM
DU-145 [3]
  Activity: 7.5%
DU-145 [4]
  Activity: 66.31%
DU-145 [5]
  Activity: 12%
DU-145 [6]
  Activity: 8.8%
DU-145 [7]
  Activity: 3.1%
DU-145 [8]
  Activity: 26.17%
MCF7
  IC50: 3.63 µM
DU-145 [9]
  Activity: 84.1%
DU-145 [10]
  Activity: 3.4%
DU-145 [11]
  Activity: 57.28%
DU-145 [12]
  Activity: 2.1%
DU-145 [1]
  IC50: 1.86 µM
DU-145 [13]
  Activity: 64.01%
DU-145 [14]
  fold change (FC): 2
DU-145 [15]
  Activity: 1.1%
DU-145 [16]
  Activity: 2.1%
HT-29
  IC50: 1.87 µM
DU-145 [17]
  Activity: 11.5%
DU-145 [18]
  Activity: 1.35%
DU-145 [19]
  Activity: 17%
HEK293
  IC50: 79.4 µM
DU-145 [20]
  Activity: 3.41%
A549
  IC50: 4.56 µM
DU-145 [21]
  Activity: 2.74%
DU-145 [22]
  Activity: Active
DU-145 [23]
  Activity: 88.1%
DU-145 [24]
  Activity: 3.16%
DU-145 [25]
  Activity: 85.57%
DU-145 [26]
  Activity: 1.8%
DU-145 [27]
  Activity: 18.78%
DU-145 [28]
  Activity: 22.98%

## CCOC(=O)[C@H]1[C@H](C(=O)c2ccc(OC)cc2)C12C(=O)Nc1ccc(Br)cc12 (relative stereo)
HeLa
  IC50: 45.1 µM
MCF7
  IC50: 41.6 µM
DU-145 [1]
  IC50: 31.7 µM
HT-29
  IC50: 33.7 µM
A549
  IC50: 79.4 µM

## CCOC(=O)[C@H]1[C@H](C(=O)c2ccc3ccccc3c2)C12C(=O)Nc1ccc(Br)cc12 (relative stereo)
HeLa
  IC50: > 100 µM
MCF7
  IC50: 29.3 µM
DU-145 [1]
  IC50: 36.9 µM
HT-29
  IC50: 79.4 µM
A549
  IC50: 25 µM

## CCOC(=O)[C@H]1[C@H](C(=O)c2ccc(Cl)cc2)C12C(=O)Nc1ccc(Br)cc12 (relative stereo)
HeLa
  IC50: 62.1 µM
MCF7
  IC50: 12.2 µM
DU-145 [1]
  IC50: 8.12 µM
HT-29
  IC50: 8.47 µM
A549
  IC50: 15.8 µM

## CCOC(=O)[C@H]1[C@H](C(=O)c2ccc([N+](=O)[O-])cc2)C12C(=O)Nc1ccc(Br)cc12 (relative stereo)
HeLa
  IC50: 68.9 µM
MCF7
  IC50: > 100 µM
DU-145 [1]
  IC50: 31.6 µM
HT-29
  IC50: 42.6 µM
A549
  IC50: 30.5 µM

## COC(=O)Nc1nc2cc(C(=O)c3cccs3)ccc2[nH]1 [NOCODAZOLE]
DU-145 [3]
  Activity: 8.3%
DU-145 [4]
  Activity: 5.35%
DU-145 [6]
  Activity: 9.25%
DU-145 [7]
  Activity: 2.8%
DU-145 [8]
  Activity: 5.61%
DU-145 [11]
  Activity: 9.52%
DU-145 [15]
  Activity: 1.4%
DU-145 [16]
  Activity: 26.59%
DU-145 [18]
  Activity: 57.63%
DU-145 [20]
  Activity: 3.92%
DU-145 [21]
  Activity: 81.21%
DU-145 [22]
  Activity: Active
DU-145 [23]
  Activity: 87.5%
